Assays:
[1] = system: Leishmania amazonensis; assay: Leishmanicidal activity against promastigote stage of Leishmania amazonensis MHOM/BR/PH8 after 48 hrs by MTT assay; type: functional, organism-based; conditions: MHOM/BR/PH8, 48 h
Procedure, shortened: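 L. amazonensis MHOM/BR/PH8 promastigotes in Schneider's medium with 20% heat-inactivated FCS, at 10^5 per well in log phase. MTT was added for 4 h at 37 °C, formazan dissolved in DMSO and read at 570 nm. Amphotericin B was the reference drug.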

[2] = Antivascular activity in human EAhy926 cells assessed as concentration require to adopt rounding shape after 2 hrs by microscopic analysis; type: functional, EA.hy 926
[3] = Cytotoxicity against rat L6 cells assessed as viable cells at 10 uM after 72 hrs by MTT assay relative to control; type: cell-based; conditions: read-out: Activity
Procedure, shortened: (§1)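 L6 rat skeletal myoblasts, about 4 × 10^4 cells/well, dosed 24 h after seeding at 10 and 1 µM, in triplicate. After 72 h, MTT was added for 2 h, formazan was dissolved in detergent for 2 h at room temperature in the dark, and absorbance was read at 570 nm. Results are given as percent viable cells.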

[4] = Cytotoxicity against rat L6 cells assessed as viable cells at 1 uM after 72 hrs by MTT assay relative to control; type: cell-based; conditions: read-out: Activity; procedure, shortened: as §1
[5] = system: B16; assay: Cytotoxicity against mouse B16 cells assessed as cell viability after 48 hrs by MTT assay; type: cell-based; conditions: B16, 48 h
Procedure, shortened: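 B16 murine melanoma cells, 5000/well, treated 24 h after plating. Compounds were tested at 0.01 to 100 µM final (DMSO stock 2.5 mg/mL), in triplicate, for 48 h at 37 °C under 5% CO2.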

[6] = biological target: Tubulin (Homo sapiens) (UniProt P68371+Q9H4B7+P0DPH7+P68366+Q13509+Q71U36+P04350+Q3ZCM7+P07437+P68363+Q9BQE3+Q6PEY2+Q13885+Q9BVA1+Q9BUF5); assay: Inhibition of tubulin (unknown origin) polymerization at 30 uM preincubated for 45 mins followed by GTP addition measured after 2 hrs by fluorescence assay relative to control; type: protein-complex assay
[7] = biological target: Tubulin; assay: Inhibition of tubulin (unknown origin) polymerization preincubated for 45 mins followed by GTP addition measured after 2 hrs by fluorescence assay; type: protein-complex assay, Homo sapiens
[8] = system: Plasmodium falciparum; assay: Antiplasmodial activity against Plasmodium falciparum FcB1/Columbia infected in human red blood cells assessed as parasite growth inhibition at 10 uM after 48 hrs by [3H]-hypoxanthine incorporation assay relative to control; type: functional; conditions: read-out: GI
Procedure, shortened: (§2)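 P. falciparum FcB1 (Colombia) grown in human red cells, in triplicate. Screened at 50 and 10 µM in 96-well plates for 48 h at 37 °C under reduced oxygen, then [3H]-hypoxanthine was added and incorporation counted. Counts per minute are given as percent of untreated controls.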

[9] = system: Trypanosoma brucei gambiense; assay: Antitrypanosomal activity against Trypanosoma brucei gambiense Feo assessed as parasite growth inhibition at 50 uM after 72 hrs by fluorescence assay relative to control; type: functional; conditions: read-out: GI
Procedure, shortened: (§3)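 Bloodstream-form T. b. gambiense Feo at 10^5 parasites/mL, screened at 50 and 10 µM in triplicate. Incubated 72 h at 37 °C under 5% CO2. Values are percent of untreated controls. Pentamidine served as positive control.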

[10] = system: Trypanosoma brucei gambiense; assay: Antitrypanosomal activity against Trypanosoma brucei gambiense Feo assessed as parasite growth inhibition at 10 uM after 72 hrs by fluorescence assay relative to control; type: functional; conditions: read-out: GI; procedure, shortened: as §3
[11] = system: Trypanosoma brucei gambiense; assay: Antitrypanosomal activity against Trypanosoma brucei gambiense Feo assessed as parasite growth inhibition after 72 hrs by fluorescence assay; type: functional, organism-based
Procedure, shortened: as §3, with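 “CO2. Resazurin (45 µM final) was added for 4 h at 37 °C, followed by 22 h at room temperature, and fluorescence read at ex 535/em 590 nm.” for “CO2.”, “controls. […]” for “controls.”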

[12] = system: Plasmodium falciparum; assay: Antiplasmodial activity against Plasmodium falciparum FcB1/Columbia infected in human red blood cells assessed as parasite growth inhibition after 48 hrs by [3H]-hypoxanthine incorporation assay; type: functional, organism-based
Procedure, shortened: as §2, with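 “controls. Selected compounds were then re-run at 100 to 0.195 µM, with IC50 taken from sigmoidal inhibition curves.” for “controls.”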

SMILES	IC50 [1]	Activity [2]	viability at 72 h, 10 µM [3]	viability at 72 h, 1 µM [4]	IC50 [5]	inhibition [6]	IC50 [7]	inhibition of growth at 10 µM [8]	inhibition of growth at 50 µM [9]	inhibition of growth at 10 µM [10]	IC50 [11]	IC50 [12]	IC90 [12]
C[C@@H]1[C@H](O)[C@@H](C)/C=C/C=C/C=C/C=C/C=C/C=C/C=C/[C@H](O[C@@H]2O[C@H](C)[C@@H](O)[C@H](N)[C@@H]2O)C[C@@H]2O[C@](O)(C[C@@H](O)C[C@@H](O)[C@H](O)CC[C@@H](O)C[C@@H](O)CC(=O)O[C@H]1C)C[C@H](O)[C@H]2C(=O)O [AMPHOTERICIN B]	0.0725 µM												
COc1ccc(/C=C\c2cc(OC)c(OC)c(OC)c2)cc1O [COMBRETASTATIN A4]		0.27 µM											
COc1ccc(-c2oc3cc(O)c(OC)c(O)c3c(=O)c2OC)cc1OC	8.15 µM	25 µM	94.7%	99.7%	28.9 µM	75.1%	19.3 µM	21.3%	99.8%	76.2%			
COc1cc(O)c2c(=O)c(OC)c(-c3ccc(O)cc3)oc2c1 [KUMATAKENIN]	22.9 µM	50 µM	38.7%	81.3%	57.5 µM			7.2%	26.4%	25.2%			
COc1cc(-c2oc3cc(O)c(OC)c(O)c3c(=O)c2OC)cc(OC)c1OC	9.65 µM	12.5 µM	78.2%	96.1%	91.2 µM	69.9%	21.4 µM	13.2%	38.1%	42.9%			
COc1ccc(-c2oc3cc(OC)c(OC)c(OC)c3c(=O)c2OC)cc1	37.2 µM	50 µM	93.6%	88.3%	> 100 µM			0%	24.9%	29.4%			
COc1ccc(-c2oc3cc(OC)cc(O)c3c(=O)c2OC)cc1	33 µM	100 µM	100%	99.1%	> 100 µM			3.9%	19.9%	4.6%			
COc1cc(-c2oc3cc(OC)c(OC)c(O)c3c(=O)c2OC)cc(OC)c1OC	21.8 µM	>100 µM	53.5%	99.2%	11.5 µM			21.7%	40.5%	17.6%			
CC(=O)Oc1ccc(-c2oc3cc(OC(C)=O)cc(O)c3c(=O)c2OC(C)=O)cc1	12.3 µM	>100 µM	94.8%	90.2%	39.8 µM			7.6%	5.6%	0%			
COc1c(-c2ccc(O)cc2)oc2cc(O)cc(O)c2c1=O [ISOKAEMPFERIDE]	14.3 µM	>100 µM	61%	85%	75.8 µM			2.9%	93.4%	36.6%			
O=c1c(O)c(-c2ccc(O)cc2)oc2cc(O)cc(O)c12 [KAEMPFEROL]	27.6 µM	>100 µM	100%	93.8%	53.7 µM			0%	86.5%	55.1%			
COc1ccc(-c2oc3cc(O)c(OC)c(O)c3c(=O)c2OC)cc1 [SANTIN]	63.1 µM	12.5 µM	40.8%	90.9%	45.7 µM	100%	5.7 µM	0%	83.1%	33.2%			
N=C(N)c1ccc(OCCCCCOc2ccc(C(=N)N)cc2)cc1 [PENTAMIDINE]											0.007 µM		
COc1ccc(-c2oc3cc(OC)c(OC)c(O)c3c(=O)c2OC)cc1	14.8 µM	>100 µM	96.5%	85.3%	> 100 µM			0%	8%	18.3%			
COc1cc(-c2oc3cc(OC)c(OC)c(OC)c3c(=O)c2OC)cc(OC)c1OC	31.6 µM	>100 µM	81.2%	93.8%	> 100 µM			35%	72.4%	25.9%		5.8 µM	10.8 µM
COc1c(O)cc2oc(-c3ccc(O)cc3)c(OC)c(=O)c2c1O [3,6-DIMETHOXY KAEMPFEROL]	8.07 µM	>100 µM	73.5%	86.2%	74.1 µM			0%	88.8%	40.7%			
COc1c(O)c(OC)c2oc(-c3ccc(O)cc3)c(OC)c(=O)c2c1O	27.3 µM	>100 µM	80.4%	88.4%	> 100 µM			0.6%	50.7%	14.6%			
COc1cc(-c2oc3cc(O)c(OC)c(O)c3c(=O)c2OC)cc(O)c1OC	10.2 µM	1.6 µM	44.2%	97.6%	33.9 µM	99%	17.8 µM	0%	82.6%	37.8%			

Source: ChEMBL document CHEMBL3407434, “Antivascular and anti-parasite activities of natural and hemisynthetic flavonoids from New Caledonian Gardenia species (Rubiaceae)” (Eur J Med Chem, 2015)
